Experimental data collected from several papers.
Each line is one published result; the experiments were not run side by side.
Target: Mitogen-activated protein kinase kinase kinase kinase 2 (MAP4K2, Homo sapiens, UniProt Q12851)
One construct used (Q12851 1-820): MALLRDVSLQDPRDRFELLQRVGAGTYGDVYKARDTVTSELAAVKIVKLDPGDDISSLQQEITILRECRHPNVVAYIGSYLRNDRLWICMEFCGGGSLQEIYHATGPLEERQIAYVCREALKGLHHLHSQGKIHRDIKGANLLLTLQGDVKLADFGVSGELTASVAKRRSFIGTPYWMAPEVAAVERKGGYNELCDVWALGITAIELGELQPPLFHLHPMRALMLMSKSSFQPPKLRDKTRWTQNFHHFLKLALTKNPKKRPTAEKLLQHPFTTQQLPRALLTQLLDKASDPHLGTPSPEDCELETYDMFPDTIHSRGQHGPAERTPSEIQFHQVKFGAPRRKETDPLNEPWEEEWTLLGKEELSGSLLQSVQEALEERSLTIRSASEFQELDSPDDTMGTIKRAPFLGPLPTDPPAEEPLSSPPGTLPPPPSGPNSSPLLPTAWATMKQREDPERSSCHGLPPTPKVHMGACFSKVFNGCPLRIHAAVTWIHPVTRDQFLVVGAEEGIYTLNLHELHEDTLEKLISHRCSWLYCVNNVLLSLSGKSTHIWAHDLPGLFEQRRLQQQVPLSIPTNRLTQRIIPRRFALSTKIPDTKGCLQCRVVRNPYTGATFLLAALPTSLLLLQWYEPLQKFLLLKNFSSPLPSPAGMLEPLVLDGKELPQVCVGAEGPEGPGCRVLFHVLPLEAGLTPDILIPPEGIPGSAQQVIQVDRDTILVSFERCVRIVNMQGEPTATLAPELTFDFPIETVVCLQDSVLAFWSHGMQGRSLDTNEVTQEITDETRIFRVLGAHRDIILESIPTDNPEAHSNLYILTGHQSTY

| Structure (SMILES) | test | setting | endpoint | value |
| --- | --- | --- | --- | --- |
| COc1ccc2c(O[C@@H]3C[C@H]4C(=O)N[C@]5(C(=O)O)CC5/C=C\CCCCC[C@H](NC(=O)OC5CCCC5)C(=O)N4C3)cc(-c3csc(NC(=O)C(C)C)n3)nc2c1C (some centres unmarked) | cell-free assay, competition with immobilised ligand | 1 µM | remaining binding | 100% |
| Cc1cnc(NC2CCOCC2)nc1-n1cnc(C(=O)NC(CN)c2cc(F)cc(Cl)c2)c1 (centres unmarked) | enzyme activity, inhibitor, radiometric | 1 µM | remaining activity | 100% |
| O=C(O)[C@H]1[C@H](Cn2nnc3ccccc3c2=O)CC[C@@H]1C(=O)c1ccc(OCCC2CCOCC2)cc1 | cell-free assay, competition with immobilised ligand | 1 µM | remaining binding | 100% |
| CCCOc1ccc(OC)c(F)c1C(=O)c1ccc(C(=O)N[C@@H]2CNC[C@H]2NC(=O)c2ccc3[nH]ncc3c2)cc1 | enzyme activity, inhibitor | 10 µM | remaining activity | 61% |
| COc1cc2ncnc(Nc3ccc(F)c(Cl)c3)c2cc1OCCCN1CCOCC1 | cell-free assay | 0.5 µM | remaining signal | 104% |
| COc1cc(Cl)c(C(=O)N[C@@H](CN[C@H]2CC[C@@H](N)CC2)Cc2ccc(C#N)cc2)cc1-c1ccc(CN[C@H](C)c2ccc(C)cc2)o1 | enzyme activity, inhibitor | 1 µM | remaining activity | 94% |
| Cc1ccc(Nc2nccc(N(C)c3ccc4c(C)n(C)nc4c3)n2)cc1S(N)(=O)=O | enzyme activity, inhibitor | 10 µM | inhibition | 83% |
| O=C(Nc1cccnn1)N1CCC(=Cc2cccc(Oc3ccc(C(F)(F)F)cn3)c2)CC1 | cell-free assay, competition with immobilised ligand | 1 µM | remaining binding | 100% |
| Cc1ccc(NC(=O)c2ccc(C)c(C(F)(F)F)c2)cc1C#Cc1nn(C2CCC(O)CC2)c2ncnc(N)c12 (centres unmarked) | cell-free assay | 10 µM | remaining signal | 49% |
| O=C1NC(=O)c2cc(Nc3ccc(F)cc3)c(Nc3ccc(F)cc3)cc21 | cell-free assay | 0.5 µM | remaining signal | 98.2% |
| Cn1c(=O)n(-c2ccc(C(C)(C)C#N)cc2)c2c3cc(-c4cnc5ccccc5c4)ccc3ncc21 | enzyme activity, inhibitor | 10 µM | remaining activity | 12% |
| CNC(=O)c1cc(Oc2ccc(NC(=O)Nc3ccc(Cl)c(C(F)(F)F)c3)cc2)ccn1 | enzyme activity, inhibitor | 0.3 µM | inhibition | 5% |
| Cc1ccc(C(=O)Nc2ccc(CN3CCN(C)CC3)c(C(F)(F)F)c2)cc1C#Cc1cnc2cccnn12 | enzyme activity, inhibitor | 23.5 nM | remaining activity | 4.9% |
| COc1cc(Nc2c(C#N)cnc3cc(OCCCN4CCN(C)CC4)c(OC)cc23)c(Cl)cc1Cl | cell-free assay | 0.5 µM | remaining signal | 3.16% |
| C[C@H](c1ccnc(Nc2nc3ccc(-c4cc(N(C)C)ncn4)cc3[nH]2)c1)N1CCN(C(=O)CC(F)(F)F)CC1 | cell-free assay, competition with immobilised ligand | 0.1 µM | remaining binding | 100% |
| CN1CCN(C(=O)c2ccc3cc(CCNc4ccnc5ccc(C#N)cc45)ccc3c2)CC1 | binding, competition with immobilised ligand | 2 µM | inhibition | > 35% |
| CC(C)(C)c1nc2c(s1)c1nc(N)ncc1c1ccc(NS(=O)(=O)c3c(F)cccc3F)c(F)c12 | enzyme activity, inhibitor, radiometric | 1 µM | remaining activity | 114% |
| FC(F)(F)Oc1cccc(-c2cnc3ccc(-c4ccncc4)nn23)c1 | enzyme activity, inhibitor, radiometric | 1 µM | activity vs control | 37% |
| O=c1nc(-c2ccccn2)sc2ccccc12 | binding, competition with immobilised ligand | 1 µM | remaining binding | 100% |
| COc1cc2ncnc(Nc3ccc(Oc4ccccc4)cc3C)c2cc1OC | enzyme activity, inhibitor | 1 µM | inhibition | 2% |
| c1ccc(N2CCN(Cc3nc4ccccc4[nH]3)CC2)nc1 | binding, competition with immobilised ligand | 1 µM | remaining binding | 100% |
| Cc1sc(C(=O)NC2COC2)cc1-n1cc(NC(=O)Nc2c(F)cccc2Cl)cn1 | enzyme activity, inhibitor | 10 µM | remaining activity | 90.2% |
| CC(=O)N1CCC(c2ccc(C(=O)NC(=N)N)cc2C(F)(F)F)CC1 | cell-free assay, competition with immobilised ligand | 1 µM | remaining binding | 100% |
| COc1cc(Nc2cnc(C#N)c(O[C@H](C)CN(C)C)n2)ncc1-c1cnn(C)c1 | enzyme activity, inhibitor, radiometric | 10 µM | remaining activity | 56% |
| CCc1ccccc1C(=O)Nc1n[nH]c2c(C)c(F)c(C3C(C#N)=C(C)N(C)C(C)=C3C#N)cc12 | cell-free assay, competition with immobilised ligand | 1 µM | remaining binding | 100% |
| CCN(CC)CCNC(=O)c1c(C)[nH]c(/C=C2\C(=O)Nc3ccc(F)cc32)c1C | enzyme activity, inhibitor | 0.3 µM | inhibition | 45% |
